29 molecules from ChEMBL document CHEMBL3870315, “Design, synthesis and biological evaluation of novel cholesteryl ester transfer protein inhibitors bearing a cycloalkene scaffold” (Eur J Med Chem, 2016) can be followed below.

The source made the active and inactive calls. The calls are words filed in the database; no cut-off is given here. Bounds are passed on as bounds.

For data set [1], the target named is T1, Cholesteryl ester transfer protein (Homo sapiens, UniProt P11597).
T1 sequence (P11597 whole entry): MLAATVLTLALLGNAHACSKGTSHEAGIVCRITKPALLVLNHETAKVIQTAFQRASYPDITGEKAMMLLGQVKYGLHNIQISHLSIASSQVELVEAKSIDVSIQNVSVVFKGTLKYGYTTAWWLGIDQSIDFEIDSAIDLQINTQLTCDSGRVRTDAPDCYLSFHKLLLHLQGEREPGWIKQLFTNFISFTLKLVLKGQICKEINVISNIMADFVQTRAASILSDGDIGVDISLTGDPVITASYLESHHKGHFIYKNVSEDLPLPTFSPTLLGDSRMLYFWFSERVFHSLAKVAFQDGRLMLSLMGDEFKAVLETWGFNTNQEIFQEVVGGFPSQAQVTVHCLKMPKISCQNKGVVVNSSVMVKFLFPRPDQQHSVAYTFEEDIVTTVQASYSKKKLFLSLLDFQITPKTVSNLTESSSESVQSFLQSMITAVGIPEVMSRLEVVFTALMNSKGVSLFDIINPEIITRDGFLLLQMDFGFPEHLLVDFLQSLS
The data set can be described thus: Inhibition of recombinant CETP (unknown origin) assessed as inhibition of BODIPY-labeled cholesteryl transfer to fluorescent substrate by fluorimetric assay.

Data set [2] deals with Syrian golden hamster. Description: In vivo inhibition of CETP in high-fat fed syrian hamster model assessed as increase in plasma HDL-cholesterol level at 30 mg/kg, po administered once daily for 5 days measured 2 hrs post last dose relative to control. The format is functional. An outline of the steps: (§1)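 Male Syrian golden hamsters, 8 weeks old and about 110–120 g, fed a diet with 10% lard oil and 3% cholesterol for 4 weeks, then randomized into four groups. Oral dosing once daily for 5 days in 10% ethanol/10% hydrogenated castor oil/80% water, with a vehicle control group. Animals were fasted 16 h before bleeding. Retro-orbital blood was taken at baseline and 2 h after the last dose. Plasma HDL-C was measured on a chemistry analyser and expressed as percent change. Mean ± SEM.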

In data set [3] the test system is Syrian golden hamster. Description: In vivo inhibition of CETP in po dosed high-fat fed syrian hamster model assessed as increase in plasma HDL-cholesterol level administered once daily for 5 days measured 2 hrs post last dose. It counts as functional, organism-based. The note with it: Mesocricetus auratus. An outline of the steps:
as §1

In data set [4] the test system is Syrian golden hamster. Description: In vivo inhibition of CETP in high-fat fed syrian hamster model assessed as increase in plasma HDL-cholesterol level at 50 mg/kg, po administered once daily for 5 days measured 2 hrs post last dose relative to control. The format is functional, Mesocricetus auratus. The arrangement: scale not given: the % may be the effect or the level left. Summed up:
as §1

A short description of data set [5]: AUC in Sprague-Dawley rat at 50 mg/Kg, po. The format is ADME. The note with it: in vivo. Summed up:
(§2)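 Four adult male Sprague-Dawley rats, fasted 16 h, given a single oral dose of 50 mg/kg suspended in 10% ethanol/10% hydrogenated castor oil/80% water. Heparinized blood was drawn at 0.5–36 h (15 time points) and centrifuged at 3000 rpm for 15 min. Plasma was stored at -70°C until analysis.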

Data set [6] can be described thus: Terminal half life in Sprague-Dawley rat at 50 mg/Kg, po. It counts as ADME. The note with it: in vivo, read-out: beta t1/2 (converted). Summed up: as §2
Data set [7] is described as follows: Tmax in Sprague-Dawley rat at 50 mg/Kg, po. It counts as ADME. The following applies: in vivo. An outline of the steps: as §2
Data set [8] in a line: Cmax in Sprague-Dawley rat at 50 mg/Kg, po. The following applies: in vivo. It counts as ADME. The arrangement: dose 50 mg/Kg, route oral. An outline of the steps: as §2

What is called IC50 is the concentration that gives 50% inhibition. In the case of `COc1ccc(C(C)C)cc1C1=C(CN(Cc2cc(C(F)(F)F)cc(C(F)(F)F)c2)c2ncc(N3CCNCC3)cn2)CC(C)(C)CC1`, the IC50 in data set [1] came to 350 nM.

With `COc1ccc(C(C)C)cc1C1=C(CN(Cc2cc(C(F)(F)F)cc(C(F)(F)F)c2)c2ncc(N3CCC(C(=O)O)CC3)cn2)CC(C)(C)CC1`, in data set [1], the IC50 was 370 nM.

Regarding `COC(=O)COc1cnc(N(CC2=C(c3cc(C(C)C)ccc3OC)CCC(C)(C)C2)Cc2cc(C(F)(F)F)cc(C(F)(F)F)c2)nc1`, the concentration for half-maximal inhibition (IC50) in data set [1] stood at 910 nM.

Turning to `COc1ccc(C(C)C)cc1C1=C(CN(Cc2cc(C(F)(F)F)cc(C(F)(F)F)c2)c2ncc(-c3cnn(C)c3)cn2)CC(C(C)(C)C)CC1` (stereo unspecified), the IC50 in data set [1] worked out at 70 nM.

For the molecule `COc1ccc(C(C)C)cc1C1=C(CN(Cc2cc(C(F)(F)F)cc(C(F)(F)F)c2)c2ncc(OCCCC(=O)O)cn2)CC(C)(C)CC1`, the IC50 in data set [1] amounted to 300 nM.

On to `COc1ccc(C(C)C)cc1C1=C(CN(Cc2cc(C(F)(F)F)cc(C(F)(F)F)c2)c2ncc(-c3cccs3)cn2)CC(C)(C)CC1`, for which the IC50 in data set [1] is more than 50000 nM.

Take `COc1ccc(C(C)C)cc1C1=C(CN(Cc2cc(C(F)(F)F)cc(C(F)(F)F)c2)c2ncc(-c3cnn(C)c3)cn2)CC(C)CC1` (stereo unspecified): the concentration for half-maximal inhibition (IC50) in data set [1] was 60 nM.

With `COc1ccc(C(C)C)cc1C1=C(CN(Cc2cc(C(F)(F)F)cc(C(F)(F)F)c2)c2ncc(-c3c(C)noc3C)cn2)CC(C)(C)CC1`, the half-maximal inhibitory concentration (IC50) in data set [1] is more than 50000 nM.

For `COc1ccc(C(C)C)cc1C1=C(CN(Cc2cc(C(F)(F)F)cc(C(F)(F)F)c2)c2ncc(-c3ccnn3C)cn2)CC(C)(C)CC1`, the IC50 in data set [1] was more than 50000 nM.

Turning to `COc1ccc(C(C)C)cc1C1=C(CN(Cc2cc(C(F)(F)F)cc(C(F)(F)F)c2)c2ncc(-c3cnn(C)c3)cn2)CCc2ccccc21`, the 50% inhibitory concentration (IC50) in data set [1] is 220 nM.

For the molecule `COc1ccc(C(C)C)cc1C1=C(CN(Cc2cc(C(F)(F)F)cc(C(F)(F)F)c2)c2ncc(N3CCN(C)CC3)cn2)CC(C)(C)CC1`, in data set [1], the half-inhibitory concentration (IC50) was 2070 nM.

For `COC(=O)N(CC1=C(c2cc(C(C)C)ccc2OC)CCC(C)(C)C1)Cc1cc(C(F)(F)F)cc(C(F)(F)F)c1`, the IC50 in data set [1] was found to be 21000 nM.

On to `COc1ccc(C(C)C)cc1C1=C(CN(Cc2cc(C(F)(F)F)cc(C(F)(F)F)c2)c2ncc(-c3cnn(C)c3)cn2)c2ccccc2CC1`, for which the IC50 in data set [1] was 6630 nM.

`COc1ccc(C(C)C)cc1C1=C(CN(Cc2cc(C(F)(F)F)cc(C(F)(F)F)c2)c2ncc(N3CCC(N)CC3)cn2)CC(C)(C)CC1`: the IC50 in data set [1] worked out at 170 nM.

Turning to `CCC1CCC(c2cc(C(C)C)ccc2OC)=C(CN(Cc2cc(C(F)(F)F)cc(C(F)(F)F)c2)c2ncc(-c3cnn(C)c3)cn2)C1` (stereo unspecified), the 50% inhibitory concentration (IC50) in data set [1] worked out at 80 nM.

With `COc1ccc(C(C)C)cc1C1=C(CN(Cc2cc(C(F)(F)F)cc(C(F)(F)F)c2)c2ncc(OCCO)cn2)CC(C)(C)CC1`, the IC50 in data set [1] came to 190 nM.

`COCCOc1cnc(N(CC2=C(c3cc(C(C)C)ccc3OC)CCC(C)(C)C2)Cc2cc(C(F)(F)F)cc(C(F)(F)F)c2)nc1`: the IC50 in data set [1] is 420 nM.

On to `COc1ccc(C(C)C)cc1C1=C(CN(Cc2cc(C(F)(F)F)cc(C(F)(F)F)c2)c2ncc(-c3cnn(C)c3)cn2)CCCCC1`, for which, in data set [1], the IC50 is 1620 nM.

Take `COc1ccc(C(C)C)cc1C1=C(CN(Cc2cc(C(F)(F)F)cc(C(F)(F)F)c2)c2ncc(-c3cnn(C)c3)cn2)CCC1`: the IC50 in data set [1] turned out to be 2760 nM.

As to `COc1ccc(C(C)C)cc1C1=C(CN(Cc2cc(C(F)(F)F)cc(C(F)(F)F)c2)c2ncc(N3CCC(NC(C)=O)CC3)cn2)CC(C)(C)CC1`, the concentration for half-maximal inhibition (IC50) in data set [1] was 520 nM.

Turning to `COc1cc(F)c(C(C)C)cc1-c1ccc(C(F)(F)F)cc1CN1C(=O)O[C@H](c2cc(C(F)(F)F)cc(C(F)(F)F)c2)[C@@H]1C`, in the data set with Syrian golden hamster [2] (Mesocricetus auratus), the result was Active.

Turning to `COc1ccc(C(C)C)cc1C1=C(CN(Cc2cc(C(F)(F)F)cc(C(F)(F)F)c2)c2ncc(N3CCOCC3)cn2)CC(C)(C)CC1`, the IC50 in data set [1] was 860 nM.

As to `COc1ccc(C(C)C)cc1C1=C(CN(Cc2cc(C(F)(F)F)cc(C(F)(F)F)c2)c2ncc(Br)cn2)CC(C)(C)CC1`, the IC50 in data set [1] was more than 50000 nM.

The term AUC denotes the area under the concentration-time curve, a measure of exposure. What is called Tmax is the time at which the peak concentration occurs. In general, Cmax refers to the maximum level reached in the sampled fluid or tissue. Turning to `COc1ccc(C(C)C)cc1C1=C(CN(Cc2cc(C(F)(F)F)cc(C(F)(F)F)c2)c2ncc(-c3cnn(C)c3)cn2)CC(C)(C)CC1`, the results for the Activity result with Syrian golden hamster [3], in the data set on Syrian golden hamster [4] and in the data set with Syrian golden hamster [2] were “Dose-dependent effect”, 27.9% and 9.3%, respectively. The same molecule registered an AUC in data set [5] of 6990 ng·h/mL. Further, in data set [6], the half-life is 11.1 h. The time of peak concentration (Tmax) in data set [7] worked out at 2.5 h. Also, the IC50 in data set [1] is 70 nM. In data set [8], this molecule had a maximum concentration (Cmax) of 697 ng/mL.

On to `COc1ccc(C(C)C)cc1C1=C(CN(Cc2cc(C(F)(F)F)cc(C(F)(F)F)c2)c2ncc(-c3cnn(C)c3)cn2)CCCC1`, for which the IC50 in data set [1] came to 930 nM.

On to `COc1ccc(C(C)C)cc1C1=C(CN(Cc2cc(C(F)(F)F)cc(C(F)(F)F)c2)C(=O)OCc2ccccc2)CC(C)(C)CC1`, for which the half-maximal inhibitory concentration (IC50) in data set [1] was more than 50000 nM.

In the case of `COc1ccc(C(C)C)cc1C1=C(CN(Cc2cc(C(F)(F)F)cc(C(F)(F)F)c2)c2ncc(O)cn2)CC(C)(C)CC1`, the IC50 in data set [1] was found to be 3520 nM.

Regarding `COc1ccc(C(C)C)cc1C1=C(CN(Cc2cc(C(F)(F)F)cc(C(F)(F)F)c2)c2ncc(OCC(=O)O)cn2)CC(C)(C)CC1`, the concentration for half-maximal inhibition (IC50) in data set [1] amounted to 360 nM.

Regarding `COc1ccc(C(C)C)cc1C1=C(CN(Cc2cc(C(F)(F)F)cc(C(F)(F)F)c2)C(=O)OCC(C)C)CC(C)(C)CC1`, the half-inhibitory concentration (IC50) in data set [1] is more than 50000 nM.
